This is an account of results in PubChem BioAssay.

Active and inactive are the calls of the source.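 How the source made its calls, unless noted: active means signal rise over 3 SD above mean of control wells given weak agonist, in both repeats and first screen; inactive means the rest.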

One may read the inhibition as how much of the control response was suppressed.

Tested on in one experiment: not listed separately
As to the kind of experiment: serotonin-gated TRPC4 signal block – cell-based, second counter screen, HEK293 TRPC4/5HT1a, Fluo-4, counter-screen for TRPC4 inhibitor project, confirmation (AID 434978;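 active means primary screen active whose calcium signal fell more than 3 SD beyond the full-serotonin control mean in both duplicate plates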;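 on outcome: serotonin given first at submaximal then at maximal dose after compound preincubation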). Conditions: Fluo-4 calcium flux, at 10 µM, serotonin added to trigger calcium flux; stronger effect = higher value. The method in brief:
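System: HEK293 line stably carrying TRPC4 plus 5HT1a receptor; benchmarks: maximal serotonin stimulation controls; measured by: Fluo-4 calcium flux, kinetic fluorescence; reagent: sequential submaximal then ECmax serotonin stimulation; times: compound 110 s, submaximal serotonin 110 s, ECmax serotonin read 110 s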
(In general: A counterscreen serves to expose hits that act by an unwanted route or on another target.)
Regarding `Cc1ccc(C(=O)NNC(=O)C2CSC3(C)CCC(=O)N23)cc1` (configuration not stated), the outcome was inactive. The same measure, in the same setting: next, `CCCc1nc2oc3c(NCCCN(C)C)ncnc3c2c2c1CCCC2`: “inactive”; `CCc1nc2ccccc2n1Cc1ccccc1F`: “inactive”. With `O=C(Cc1ccccc1)Nc1cccc(NC(=O)c2cccs2)c1`, the result was inactive.

For the molecule `CCCCN(CC)CCCNC(=O)c1cc2cc3ccc(C)cc3nc2o1`, the result was inactive. On to `O=C1C=CC(=O)N1CCNc1ncc(C(F)(F)F)cc1Cl`, for which the outcome was inactive. For `Cc1cc(NC(=O)CSCC(=O)Nc2ccc(Cl)c(C(F)(F)F)c2)no1`, the inhibition was 35.2% (active). As for `Cc1ccc2c(c1)C1CN(C)CCC1N2C(=S)NC(=O)c1ccc(Br)cc1` (configuration not stated), the outcome was inactive.

In the case of `CCc1nc2ccccc2n1Cc1ccc(F)cc1`, the result was inactive. Take `CCN(CC)CCSc1nnc2c3ccccc3n(Cc3ccccc3)c2n1`: the outcome was inactive. Consider `CCN1C2=NCCCN2c2cc(C)c(C)cc21`, for which the result was inactive. Consider `Cc1cc(C)c2c(=O)n(CC(=O)Nc3cccc(Cl)c3C)sc2n1`, for which the result was inactive.

`COc1cc(C2(c3ccc(O)c(OC)c3)C(=O)Nc3c(C)cc(Br)cc32)ccc1O`: the outcome was inactive. For the molecule `COc1ccc(CC2(CO)CCN(C/C=C/c3ccccc3OC)CC2)cc1`, the inhibition was 33.5% (active). Turning to `Cc1nn(-c2cc(C(F)(F)F)ccc2Cl)c2nc(C(Cl)(Cl)Cl)[nH]c(=O)c12`, the outcome was inactive. In the case of `Cc1ccc(C(=O)O)cc1N=Cc1cc(Br)cc(Br)c1O`, the outcome was inactive. For `CCOc1ccc(N=CNc2ccc(OCC)cc2)cc1`, the outcome was inactive.

Turning to `CCN(CC)c1ncnc2sc3c(c12)CCC3`, the result was inactive. Still for that read-out and setting: next, `COc1ccc(NS(=O)(=O)c2ccc3ccccc3c2)c2ncccc12`: “inactive”. The same measure, in the same setting: the entry for `CCN1CCN(CCC(=O)Nc2ccccc2OC)CC1` is “inactive”; for `COc1cc(NC(=O)CSc2ncnc3sc4c(c23)CCC(C)C4)c(C(=O)O)cc1OC` (configuration not stated) it is “inactive”; for `Cc1[nH]nc(-c2ccc(O)cc2O)c1-c1nc2ccccc2s1` it is “inactive”. `CC1CCC2C(C1)c1sc(=O)[nH]c1SC2(C)C` (configuration not stated): the outcome was inactive.

A further experiment relates to TRPC4 (mouse), co-expressed with 5HT1a in HEK293. As to the kind of experiment: enhancement of serotonin-evoked TRPC4 response – cell-based, second counter screen, HEK293 TRPC4/5HT1a, Fluo-4, counter-screen for TRPC4 potentiator project, confirmation (AID 434979). Conditions: Fluo-4 calcium flux, at 10 µM, serotonin added at its EC20 dose; stronger effect = higher value.
`CN(CCCNC(=O)CCCOc1cc(=O)n(C)c2ccccc12)Cc1ccccc1`: the potentiation is 20.2% (active).

Take `CCOc1ccccc1C(=O)NCCc1cnc[nH]1`: the potentiation was 16.9% (active).

For the molecule `Cc1ccccc1-n1c(=O)c2c(n3cnnc13)-c1ccccc1CC21CCCCC1`, the potentiation was 10.5% (active). For `CN(C)S(=O)(=O)N1CCC(CCCC2CCN(S(=O)(=O)N(C)C)CC2)CC1`, the potentiation was 8.71% (active). In the case of `O=C(Nc1ccnn1C1CCN(Cc2cc3ccccc3[nH]2)CC1)C1CCOC1` (configuration not stated), the outcome was inactive. With `C=CCOc1ccc(CN(C)Cc2nc3cc(C(F)(F)F)ccc3c(=O)[nH]2)cc1`, the potentiation was 10.9% (active). In the case of `Cc1ccc(C(=O)C[n+]2cccc3cc(C)ccc32)cc1`, the outcome was inactive. On the same count and under the same terms, the entry for `CN(C)CCCN(C(=O)CCc1ccccc1)c1nc2ccc(F)cc2s1` is “inactive”. With `CC(=O)n1cc([C@@H]2C=C(C(=O)NCc3ccccc3)O[C@H](OCc3ccc(CO)cc3)C2)c2ccccc21`, the potentiation is 14.7% (active).

Consider `O=C(O)CCCN1C(=O)/C(=C\c2ccc(-c3nc4ccccc4s3)o2)SC1=S`, for which the potentiation was 22.6% (active). On the same count and under the same terms, next, `CCOCCCn1c(=S)[nH]c2cc(C(=O)NCCCN(CC)CC)ccc2c1=O`: 16.1% (active); `O=C(NCc1ccccc1)c1ccc(S(=O)(=O)Nc2cccc(C(F)(F)F)c2)cc1`: 44.3% (active); `CCOC(=O)C1CCCN(C(=O)CCCn2nnnc2CN2CCOCC2)C1` (configuration not stated): 13.4% (active). Consider `COc1cc(OC)c2c(-c3ccccc3)cc(=O)oc2c1C(CCN1CCCCC1)c1ccc(N(C)C)cc1` (configuration not stated), for which the outcome was inactive. The same measure, in the same setting: the entry for `CCCCCCCCCC[n+]1cccc2c3ccccc3ccc21` is “inactive”. Consider `CC(C)NS(=O)(=O)c1ccc(NC(=O)C(C)Oc2ccc(C(=O)c3ccccc3)cc2)cc1` (configuration not stated), for which the potentiation is 30.1% (active). For the molecule `Cc1ccc(C(=O)NNC(=O)C2CSC3(C)CCC(=O)N23)cc1` (configuration not stated), the potentiation was 7.03% (active).

On to `CCCc1nc2oc3c(NCCCN(C)C)ncnc3c2c2c1CCCC2`, for which the outcome was inactive. The same measure, in the same setting: the entry for `CCc1nc2ccccc2n1Cc1ccccc1F` is “inactive”; for `O=C(Cc1ccccc1)Nc1cccc(NC(=O)c2cccs2)c1` it is “inactive”. Consider `CCCCN(CC)CCCNC(=O)c1cc2cc3ccc(C)cc3nc2o1`, for which the potentiation is 21.8% (active). `O=C1C=CC(=O)N1CCNc1ncc(C(F)(F)F)cc1Cl`: the outcome was inactive. Still for that read-out and setting: the entry for `Cc1cc(NC(=O)CSCC(=O)Nc2ccc(Cl)c(C(F)(F)F)c2)no1` is “inactive”. On to `Cc1ccc2c(c1)C1CN(C)CCC1N2C(=S)NC(=O)c1ccc(Br)cc1` (configuration not stated), for which the potentiation is 23.8% (active).

With `CCc1nc2ccccc2n1Cc1ccc(F)cc1`, the result was inactive. Same read-out and setting: next, `CCN(CC)CCSc1nnc2c3ccccc3n(Cc3ccccc3)c2n1`: “inactive”; `CCN1C2=NCCCN2c2cc(C)c(C)cc21`: “inactive”.

`Cc1cc(C)c2c(=O)n(CC(=O)Nc3cccc(Cl)c3C)sc2n1`: the potentiation is 9.63% (active).

Turning to `COc1cc(C2(c3ccc(O)c(OC)c3)C(=O)Nc3c(C)cc(Br)cc32)ccc1O`, the potentiation is 71.7% (active). Turning to `COc1ccc(CC2(CO)CCN(C/C=C/c3ccccc3OC)CC2)cc1`, the result was inactive. Take `Cc1nn(-c2cc(C(F)(F)F)ccc2Cl)c2nc(C(Cl)(Cl)Cl)[nH]c(=O)c12`: the result was inactive. For the molecule `Cc1ccc(C(=O)O)cc1N=Cc1cc(Br)cc(Br)c1O`, the result was inactive.

As to `CCOc1ccc(N=CNc2ccc(OCC)cc2)cc1`, the potentiation was 23% (active). For the molecule `CCN(CC)c1ncnc2sc3c(c12)CCC3`, the result was inactive. Turning to `COc1ccc(NS(=O)(=O)c2ccc3ccccc3c2)c2ncccc12`, the result was inactive.

For `CCN1CCN(CCC(=O)Nc2ccccc2OC)CC1`, the potentiation is 17.3% (active). Regarding `COc1cc(NC(=O)CSc2ncnc3sc4c(c23)CCC(C)C4)c(C(=O)O)cc1OC` (configuration not stated), the outcome was inactive. The same measure, in the same setting: the entry for `Cc1[nH]nc(-c2ccc(O)cc2O)c1-c1nc2ccccc2s1` is “inactive”; for `CC1CCC2C(C1)c1sc(=O)[nH]c1SC2(C)C` (configuration not stated) it is “inactive”.
